Assays:
[1] = biological target: T1, Prostaglandin D2 receptor 2 (Homo sapiens, UniProt Q9Y5Y4); assay: Displacement of[3H]PGD2 from human CRTH2 receptor expressed in african green monkey COS7 cells; type: cell-based, COS-7
T1 sequence (Q9Y5Y4 whole entry): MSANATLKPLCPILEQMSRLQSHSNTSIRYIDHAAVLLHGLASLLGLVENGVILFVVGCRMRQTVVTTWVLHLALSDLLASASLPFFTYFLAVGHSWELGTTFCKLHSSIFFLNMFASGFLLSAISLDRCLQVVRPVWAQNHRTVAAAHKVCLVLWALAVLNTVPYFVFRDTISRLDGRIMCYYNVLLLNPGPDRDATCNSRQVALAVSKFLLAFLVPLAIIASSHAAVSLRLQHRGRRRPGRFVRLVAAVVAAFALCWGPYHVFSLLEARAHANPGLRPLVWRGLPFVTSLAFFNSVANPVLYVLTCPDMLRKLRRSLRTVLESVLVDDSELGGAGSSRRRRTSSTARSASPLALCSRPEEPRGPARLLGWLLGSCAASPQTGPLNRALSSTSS
Summary of the method: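 Equilibrium competition binding against [³H]PGD₂ on stably transfected COS7 cells expressing human CRTH2. Nonspecific binding defined with […] unlabelled PGD₂. IC50 reported.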

[2] = biological target: T1, Prostaglandin D2 receptor 2; assay: Antagonist activity at human CRTH2 receptor expressed in HEK285-7 cells assessed as inhibition of beta arrestin translocation by bioluminescence resonance energy transfer assay; type: functional, cell-based
Summary of the method: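 BRET2 readout in HEK385-7 cells transfected with CRTH2 (GFP2-β-arrestin2 acceptor, receptor-Rluc donor). Cells preincubated with antagonist 5 min with shaking, then PGD₂ added at a level eliciting about 75–80% of maximal agonist response, 5 min more. DeepBlueC coelenterazine injected; emission read 5 s later at 400 and 515 nm; signal = 515/400 ratio. IC50 derived.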

[3] = biological target: T2, Prostaglandin D2 receptor 2 (Homo sapiens) (UniProt Q9Y5Y4); assay: Antagonist activity at human CRTH2 receptor expressed in HEK285-7 cells assessed as inhibition of beta arrestin translocation by bioluminescence resonance energy transfer assay relative to control; type: functional, cell-based
T2 sequence (whole entry): T1 sequence (Q9Y5Y4 whole entry)
Summary of the method: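 Same BRET2 β-arrestin2 translocation format in CRTH2-transfected HEK385-7 cells: 5 min antagonist preincubation, then PGD₂ at about 75–80% of maximal agonist efficacy for 5 min, DeepBlueC coelenterazine, 515/400 nm ratio. Value is antagonist efficacy expressed as percent.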

Row | SMILES | IC50 [1] [nM] | IC50 [2] [nM] | Efficacy [3] [%]
1 | O=C(O)Cc1sc(-c2ccc(Oc3ccccc3)cc2)nc1-c1ccccc1 | 160 | 660 | > 70
2 | O=C(O)Cc1sc(Cc2ccc(Cl)cc2)nc1-c1ccc(Oc2ccccc2)cc1 | 3.7 | 66 | > 70
3 | O=C(O)Cc1sc(Nc2ccc(C(F)(F)F)cc2)nc1-c1ccc(Cl)cc1 | 700 | 1100 | > 70
4 | CCc1ccc(-c2nc(-c3ccccc3OC)sc2CC(=O)O)cc1 | 1400 |  | > 70
5 | COc1ccccc1Nc1nc(-c2ccc(Cl)cc2)c(CC(=O)O)s1 | 450 | 730 | > 70
6 | COc1cccc(-c2ccccc2Cc2nc(-c3ccc(F)cc3)c(CC(=O)O)s2)c1 | 40 | 390 | > 70
7 | COc1ccc(-c2nc(Nc3ccccc3)sc2CC(=O)O)cc1 | 1900 | 2400 | > 70
8 | O=C(O)Cc1sc(-c2ccccc2)nc1-c1ccc(-c2ccccc2)cc1 | 38 | 630 | > 70
9 | O=C(O)Cc1sc(Nc2ccccc2)nc1-c1ccc(Cl)cc1 | 100 | 1300 | > 70
10 | Cc1ccc(Nc2nc(-c3ccc(Cl)cc3)c(CC(=O)O)s2)cc1 | 750 | 560 | > 70
11 | O=C(O)Cc1sc(Cc2ccccc2-c2ccccc2)nc1-c1ccc(F)cc1 | 24 | 370 | > 70
12 | O=C(O)Cc1sc(Nc2ccc(Cl)cc2)nc1-c1ccc(-c2ccccc2)cc1 | 940 | 3800 | 20
13 | O=C(O)Cc1sc(-c2ccccc2)nc1-c1ccc(F)cc1 | 860 | 3500 | > 70
14 | COc1ccccc1Nc1nc(-c2ccc(Oc3ccccc3)cc2)c(CC(=O)O)s1 | 49 | 480 | > 70
15 | O=C(O)Cc1sc(-c2ccc(F)cc2)nc1-c1ccccc1 | 1500 | 3700 | > 70
16 | O=C(O)Cc1sc(Nc2ccc(Cl)cc2)nc1-c1ccc(F)cc1 | 960 | 1900 | > 70
17 | COc1ccc(-c2ccccc2Cc2nc(-c3ccc(F)cc3)c(CC(=O)O)s2)cc1 | 72 | 270 | > 70
18 | CN(C)c1ccc(-c2nc(-c3ccc(Br)cc3)c(CC(=O)O)s2)cc1 | 460 |  | > 70
19 | COc1ccccc1Nc1nc(-c2ccc(-c3ccccc3)cc2)c(CC(=O)O)s1 | 310 | 1900 | > 70
20 | Cc1ccc(Cc2nc(-c3ccccc3)c(CC(=O)O)s2)cc1 | 250 | 1800 | > 70

Row | SMILES | IC50 [1] [nM] | IC50 [2] [nM] | Efficacy [3] [%]
21 | Cc1ccc(-c2nc(-c3ccc(Cl)cc3)sc2CC(=O)O)c(C)c1 | 990 |  | > 70
22 | O=C(O)Cc1sc(Cc2ccccc2-c2ccc3c(c2)OCO3)nc1-c1ccc(F)cc1 | 24 | 1500 | > 70
23 | O=C(O)Cc1sc(Cc2ccccc2-c2ccccc2)nc1-c1ccc(Cl)cc1 | 41 | 510 | > 70
24 | COc1ccc(Cc2nc(-c3ccccc3)c(CC(=O)O)s2)cc1OC | 330 | 3800 | > 70
25 | O=C(O)Cc1sc(Nc2ccccc2)nc1-c1ccc(-c2ccccc2)cc1 | 660 | 1200 | > 70
26 | O=C(O)Cc1sc(Nc2ccc(F)cc2)nc1-c1ccc(Oc2ccccc2)cc1 | 89 | 540 | > 70
27 | O=C(O)Cc1sc(Cc2ccccc2)nc1-c1ccc(F)cc1 | 140 | 180 | 30
28 | COc1ccc(-c2nc(-c3ccc(Cl)cc3)sc2CC(=O)O)cc1 | 210 |  | > 70
29 | COc1ccccc1-c1nc(-c2ccc(Br)cc2)c(CC(=O)O)s1 | 350 |  | > 70
30 | O=C(O)Cc1sc(-c2ccccc2)nc1-c1ccc(Cl)cc1 [FENTIAZAC] | 550 | 960 | > 70
31 | O=C(O)Cc1sc(Cc2ccccc2-c2cccc(OC(F)(F)F)c2)nc1-c1ccc(F)cc1 | 160 | > 100000 | > 70
32 | O=C(O)Cc1sc(Nc2ccccc2)nc1-c1ccccc1 | 350 | 1500 | > 70
33 | O=C(O)Cc1sc(Cc2ccccc2Br)nc1-c1ccc(F)cc1 | 700 | > 100000 | > 70
34 | N#Cc1ccc(-c2ccccc2Cc2nc(-c3ccc(F)cc3)c(CC(=O)O)s2)cc1 | 170 | 190 | 30
35 | O=C(O)Cc1sc(Cc2ccc(Cl)cc2)nc1-c1ccc(Cl)cc1 | 50 | 220 | > 70
36 | O=C(O)Cc1sc(-c2ccccc2)nc1-c1ccccc1 | 870 | 2500 | > 70
37 | COc1ccc(-c2nc(-c3ccccc3)sc2CC(=O)O)cc1 | 7000 | 5000 | > 70
38 | COc1ccc(Nc2nc(-c3ccccc3)c(CC(=O)O)s2)cc1 | 940 | 1500 | > 70
39 | O=C(O)Cc1sc(Nc2ccccc2)nc1-c1ccc(Oc2ccccc2)cc1 | 84 | 350 | > 70
40 | COc1ccccc1-c1ccccc1Cc1nc(-c2ccc(F)cc2)c(CC(=O)O)s1 | 170 | > 100000 | > 70

Row | SMILES | IC50 [1] [nM] | IC50 [2] [nM] | Efficacy [3] [%]
41 | CCc1ccc(-c2nc(-c3ccccc3)sc2CC(=O)O)cc1 | 1300 | 350 | 50
42 | O=C(O)Cc1sc(-c2ccc(Oc3ccccc3)cc2)nc1-c1ccc(Cl)cc1 | 93 | 1300 | > 70
43 | O=C(O)Cc1sc(-c2ccc(Cl)cc2)nc1-c1ccccc1 | 990 | 1600 | > 70
44 | COc1ccccc1Nc1nc(-c2ccc(F)cc2)c(CC(=O)O)s1 | 1500 | 2100 | > 70
45 | O=C(O)Cc1sc(Nc2ccc3ccccc3c2)nc1-c1ccc(Br)cc1 | 220 | 370 | > 70
46 | O=C(O)Cc1sc(Cc2ccccc2)nc1-c1ccc(Cl)cc1 | 180 | 4100 | > 70
47 | O=C(O)Cc1sc(Nc2ccccc2)nc1-c1ccc(F)cc1 | 650 | 1300 | > 70
48 | O=C(O)Cc1sc(Nc2ccccc2Cl)nc1-c1ccc(Oc2ccccc2)cc1 | 130 | > 100000 | > 70
49 | O=C(O)Cc1sc(Cc2ccccc2Oc2ccccc2)nc1-c1ccc(Cl)cc1 | 160 | > 100000 | > 70
50 | O=C(O)Cc1sc(Cc2ccc(Cl)cc2)nc1-c1ccccc1 | 88 | 580 | > 70
51 | CC(C)c1ccc(Nc2nc(-c3ccc(Cl)cc3)c(CC(=O)O)s2)cc1 | 1200 | 16000 | > 70
52 | O=C(O)Cc1sc(Cc2ccc3ccccc3c2)nc1-c1ccc(Cl)cc1 | 41 | 570 | > 70
53 | COc1ccc(-c2nc(-c3ccc(Br)cc3)c(CC(=O)O)s2)cc1 | 390 |  | > 70
54 | O=C(O)Cc1sc(Nc2ccccc2F)nc1-c1ccc(Oc2ccccc2)cc1 | 210 | > 100000 | > 70
55 | N#Cc1cccc(-c2ccccc2Cc2nc(-c3ccc(F)cc3)c(CC(=O)O)s2)c1 | 340 | > 100000 | > 70
56 | O=C(O)Cc1sc(Nc2ccc3ccccc3c2)nc1-c1ccc(Oc2ccccc2)cc1 | 94 | 260 | 20
57 | COc1ccc(-c2nc(Cc3ccc(Cl)cc3)sc2CC(=O)O)cc1 | 360 | 850 | > 70
58 | COc1ccc(-c2nc(-c3ccc(OC)cc3)c(CC(=O)O)s2)cc1 | 4100 |  | > 70
59 | COc1ccc(-c2nc(-c3ccc(Oc4ccccc4)cc3)sc2CC(=O)O)cc1 | 470 | 1600 | > 70
60 | COc1ccc(-c2nc(-c3ccccc3)c(CC(=O)O)s2)cc1 | 820 | 1700 | > 70

— ChEMBL document CHEMBL1158515, “Novel selective thiazoleacetic acids as CRTH2 antagonists developed from in silico derived hits. Part 1” (Bioorg Med Chem Lett, 2010)
